According to ChEMBL document CHEMBL3792298, “Design, synthesis and in vitro evaluation studies of sulfonyl-amino-acetamides as small molecule BACE-1 inhibitors” (Bioorg Med Chem, 2016):

How the values were obtained:
Beta-secretase 1 [1] = biological target: T1, Beta-secretase 1 (Homo sapiens, UniProt P56817); assay: Inhibition of human BACE1 expressed in recombinant baculovirus-infected insect cells using rhodamine conjugated APP-based EVNLDAEFK as substrate at 10 uM after 60 mins by FRET analysis
T1 sequence (P56817 whole entry): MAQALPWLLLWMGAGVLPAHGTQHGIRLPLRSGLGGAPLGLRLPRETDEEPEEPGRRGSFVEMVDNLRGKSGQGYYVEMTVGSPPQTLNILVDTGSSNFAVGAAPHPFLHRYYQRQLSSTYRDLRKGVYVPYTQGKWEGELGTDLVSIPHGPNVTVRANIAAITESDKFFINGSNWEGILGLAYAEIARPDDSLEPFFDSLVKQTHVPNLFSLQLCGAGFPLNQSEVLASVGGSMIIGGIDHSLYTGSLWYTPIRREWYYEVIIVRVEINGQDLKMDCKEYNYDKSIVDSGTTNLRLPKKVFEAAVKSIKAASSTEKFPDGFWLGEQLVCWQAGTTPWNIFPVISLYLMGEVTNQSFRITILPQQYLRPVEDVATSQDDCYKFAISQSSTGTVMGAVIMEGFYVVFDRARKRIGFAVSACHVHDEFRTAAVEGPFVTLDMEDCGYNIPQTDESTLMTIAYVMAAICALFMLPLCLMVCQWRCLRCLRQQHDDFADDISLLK
Procedure, shortened: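 Commercial BACE-1 FRET kit run per supplier protocol, with 3X BACE-1 enzyme (1U/ml) in 50mM sodium acetate buffer, pH 4.5. Compounds were made as 10mM DMSO stocks and diluted in buffer to a final 10µM. After 60 min incubation, fluorescence was read with excitation at 545 nm. Percent inhibition is given as mean ± S.D. of triplicate independent experiments.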

Beta-secretase 1 [2] = biological target: T1, Beta-secretase 1; assay: Inhibition of human BACE1 expressed in recombinant baculovirus-infected insect cells using rhodamine conjugated APP-based EVNLDAEFK as substrate after 60 mins by FRET analysis
Procedure, shortened: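 FRET cleavage assay from a commercial BACE-1 kit, following supplier protocol. It used 3X BACE-1 enzyme (1U/ml) in 50mM sodium acetate buffer, pH 4.5. Test compounds were prepared as 10mM DMSO stocks and diluted with buffer. After 60 min incubation, fluorescence was read at 545 nm excitation.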

inhibition (Beta-secretase 1 [1])	IC50 (Beta-secretase 1 [2])	SMILES
18.5%	–	Cc1ccccc1S(=O)(=O)NCC(=O)Nc1ccccc1
34.8%	–	O=C(CNS(=O)(=O)c1ccc(Cl)cc1)Nc1ccc(Cl)cc1
42.1%	–	O=C(CNS(=O)(=O)c1cccc([N+](=O)[O-])c1)Nc1cccc(Cl)c1
52.9%	–	CC(=O)Nc1ccc(S(=O)(=O)NCC(=O)Nc2cccc(Cl)c2)cc1
28.6%	–	COc1ccc(S(=O)(=O)NCC(=O)Nc2ccccc2)cc1
28.4%	–	COc1ccc(S(=O)(=O)NCC(=O)Nc2ccc(C)cc2C)cc1
28.9%	–	CC(=O)Nc1ccc(S(=O)(=O)NCC(=O)Nc2ccccc2)cc1
37.1%	–	CC(=O)Nc1ccc(S(=O)(=O)NCC(=O)Nc2ccc(Cl)cc2)cc1
4.83%	–	O=C(CNS(=O)(=O)c1ccccc1)Nc1cccc(Cl)c1
22.8%	–	O=C(CNS(=O)(=O)c1ccc(Cl)cc1)Nc1ccccc1
41%	–	Cc1ccc(NC(=O)CNS(=O)(=O)c2cccc([N+](=O)[O-])c2)c(C)c1
35%	–	Cc1ccc(S(=O)(=O)NCC(=O)Nc2ccc(C)cc2C)cc1
8.72%	–	O=C(CNS(=O)(=O)c1ccccc1)Nc1ccccc1
21.9%	–	Cc1ccc(S(=O)(=O)NCC(=O)Nc2ccccc2)cc1

More lines, now with the values behind:

SMILES	inhibition (Beta-secretase 1 [1])	IC50 (Beta-secretase 1 [2])
O=C(CNS(=O)(=O)c1ccc([N+](=O)[O-])cc1)Nc1ccccc1	5.03%	–
Cc1ccc(S(=O)(=O)NCC(=O)Nc2ccc(Cl)cc2)cc1	25.3%	–
CC(=O)Nc1ccc(S(=O)(=O)NCC(=O)Nc2ccc(C)cc2C)cc1	61.9%	7.9 µM
O=C(CNS(=O)(=O)c1ccccc1)Nc1ccc(Cl)cc1	5.09%	–
O=C(CNS(=O)(=O)c1ccc(Cl)cc1)Nc1cccc(Cl)c1	48.6%	–
O=C(CNS(=O)(=O)c1ccccc1[N+](=O)[O-])Nc1ccc(Cl)cc1	18.5%	–
O=C(CNS(=O)(=O)c1ccccc1[N+](=O)[O-])Nc1ccccc1	14.9%	–
O=C(CNS(=O)(=O)c1cccc([N+](=O)[O-])c1)Nc1ccc(Cl)cc1	29.5%	–
O=C(CNS(=O)(=O)c1ccccc1[N+](=O)[O-])Nc1cccc(Cl)c1	17.5%	–
O=C(CNS(=O)(=O)c1ccc([N+](=O)[O-])cc1)Nc1ccc(Cl)cc1	9.89%	–
O=C(CNS(=O)(=O)c1cccc([N+](=O)[O-])c1)Nc1ccccc1	42%	–
Cc1ccc(NC(=O)CNS(=O)(=O)c2ccc(Cl)cc2)c(C)c1	35.9%	–
Cc1ccc(NC(=O)CNS(=O)(=O)c2ccc([N+](=O)[O-])cc2)c(C)c1	9.49%	–
Cc1ccc(NC(=O)CNS(=O)(=O)c2ccccc2)c(C)c1	5.38%	–
COc1ccc(S(=O)(=O)NCC(=O)Nc2cccc(Cl)c2)cc1	38.3%	–
O=C(CNS(=O)(=O)c1ccc([N+](=O)[O-])cc1)Nc1cccc(Cl)c1	17%	–
Cc1ccc(S(=O)(=O)NCC(=O)Nc2cccc(Cl)c2)cc1	31.8%	–
Cc1ccc(NC(=O)CNS(=O)(=O)c2ccccc2[N+](=O)[O-])c(C)c1	21.6%	–
COc1ccc(S(=O)(=O)NCC(=O)Nc2ccc(Cl)cc2)cc1	35.1%	–
